Paper PMC3123137 (Journal of immunology (Baltimore, Md. : 1950), 2011)
“Also recorded” adds a separate entry of the source. Bridge positions count the residues as written; N and C are the ends. Ends that are not written are not given here.

Experiments:
immune cells = conditions: addition to blood, hemodialysis; ref [15]; cited from earlier work
complement activation = conditions: cited from earlier work
cells = conditions: soluble inhibitor or heparin-coated surface; ref [8]–[11]; cited from earlier work
[1] = tested on: factor H cofactor activity; test: Factor H cofactor activity assay; type: biochemical, human; conditions: peptide expressed as fusion protein with phage PIII domain (Supplemental Fig. 2)
fH1–4 = fH1–4 (Homo sapiens, UniProt P08603); test: Monoclonal phage ELISA, N-terminal fragment; type: binding; conditions: phage clone; coated wells, 1 h room temperature, anti-M13 HRP/ABTS
How it was run: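 Wells were coated overnight at 4°C with recombinant factor H SCR1–4 (5 μg/ml in PBS), with BSA wells in parallel, then blocked with 5% milk in PBST for 1 h. Amplified single third-round plaques were bound for 1 h at RT and washed six times with PBST. Detection used HRP anti-M13 mAb with ABTS. An unrelated cyclic-peptide phage served as control, and C3b as negative control.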

various cells = conditions: ref [11], [58], [59]; cited from earlier work
plasma proteins = conditions: ref [56], [57]; cited from earlier work
factor H [2] = target: T1, factor H (Homo sapiens, UniProt P08603); test: ELISA, binding of purified factor H to immobilized peptide; conditions: summary statement
How it was run: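 Streptavidin (10 μg/ml in PBS) was coated overnight at 4°C and blocked with 2% BSA in PBS. Biotinylated test peptide or biotinylated linear compstatin control was added at 10 μg/ml for 30 min at RT. Purified human factor H was serially diluted in PBS from 2.5 μg/ml and bound for 1 h. Detection used goat anti-human factor H pAb, then HRP anti-goat IgG. Means ± SD, representative of three experiments.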

sheep erythrocytes = test: Hemolytic assay; type: cell-based
How it was run: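 Sheep erythrocytes washed in VBS–5 mM Mg2+/EGTA; cell amount set by water-lysis titration to give OD405 ~1. Serially diluted test compound or anti-factor H SCR19–20 mAb mixed with cells and human lepirudin plasma (1:10 in VBS–Mg2+/EGTA), 37°C, 1 h, shaking. Lysis read as supernatant OD405 after centrifugation. Run ≥3 times with different donors' plasma; means ± SD of a representative run.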

factor H [3] = target: T1, factor H; test: Factor H capture from lepirudin plasma by immobilized peptide; type: binding; conditions: no streptavidin-biotin conjugation
[4] = tested on: alternative pathway of complement; test: Inhibition of biomaterial-induced AP activation by immobilized peptide; type: biochemical, human

T1 sequence (P08603 19-1231): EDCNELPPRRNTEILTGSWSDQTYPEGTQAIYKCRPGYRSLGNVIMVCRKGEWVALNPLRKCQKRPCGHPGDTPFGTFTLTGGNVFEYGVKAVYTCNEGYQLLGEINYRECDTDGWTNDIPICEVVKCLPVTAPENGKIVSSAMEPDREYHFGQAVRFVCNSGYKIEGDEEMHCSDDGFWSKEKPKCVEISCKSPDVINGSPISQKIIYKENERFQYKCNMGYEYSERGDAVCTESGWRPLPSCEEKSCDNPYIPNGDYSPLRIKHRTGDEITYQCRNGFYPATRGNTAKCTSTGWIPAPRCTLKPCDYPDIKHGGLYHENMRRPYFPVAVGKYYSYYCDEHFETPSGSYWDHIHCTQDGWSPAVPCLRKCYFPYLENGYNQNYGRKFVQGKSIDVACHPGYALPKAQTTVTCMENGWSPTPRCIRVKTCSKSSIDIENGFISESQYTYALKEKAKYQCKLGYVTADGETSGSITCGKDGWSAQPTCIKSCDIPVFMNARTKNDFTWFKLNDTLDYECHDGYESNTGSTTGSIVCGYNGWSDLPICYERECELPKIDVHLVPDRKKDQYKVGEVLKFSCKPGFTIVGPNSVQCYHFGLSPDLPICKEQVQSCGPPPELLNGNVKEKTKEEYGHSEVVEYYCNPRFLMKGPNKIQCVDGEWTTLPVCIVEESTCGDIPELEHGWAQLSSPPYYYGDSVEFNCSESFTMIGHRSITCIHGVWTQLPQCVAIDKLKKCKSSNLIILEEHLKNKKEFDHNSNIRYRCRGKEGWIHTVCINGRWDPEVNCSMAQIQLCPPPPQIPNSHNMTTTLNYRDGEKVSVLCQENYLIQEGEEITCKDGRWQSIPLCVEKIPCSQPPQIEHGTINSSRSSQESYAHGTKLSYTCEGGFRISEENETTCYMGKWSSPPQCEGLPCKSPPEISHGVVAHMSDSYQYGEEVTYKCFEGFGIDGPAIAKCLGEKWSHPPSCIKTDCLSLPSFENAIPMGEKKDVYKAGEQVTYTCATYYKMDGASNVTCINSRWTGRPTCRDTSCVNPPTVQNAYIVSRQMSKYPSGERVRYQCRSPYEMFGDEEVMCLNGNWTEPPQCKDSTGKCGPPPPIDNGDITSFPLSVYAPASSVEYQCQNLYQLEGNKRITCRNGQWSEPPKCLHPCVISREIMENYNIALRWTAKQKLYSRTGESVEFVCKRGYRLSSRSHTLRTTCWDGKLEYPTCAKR
Sequence of fH1–4 (P08603 19-264): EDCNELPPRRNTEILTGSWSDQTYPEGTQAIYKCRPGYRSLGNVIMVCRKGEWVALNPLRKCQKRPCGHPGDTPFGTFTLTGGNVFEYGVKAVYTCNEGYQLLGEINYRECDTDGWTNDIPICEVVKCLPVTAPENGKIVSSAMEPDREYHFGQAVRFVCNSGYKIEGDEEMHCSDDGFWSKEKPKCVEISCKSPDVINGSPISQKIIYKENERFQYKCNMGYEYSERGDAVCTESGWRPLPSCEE

Molecule: compstatin
- Activation of immune cells and expression of pro-coagulative factors (immune cells): subsequent activation of immune cells and the expression of pro-coagulative factors
- Filter-induced complement response (complement activation; addition to blood, hemodialysis, ref [15]): inhibited filter-induced complement response
- Biomaterial-induced activation and surface adhesion of cells (cells): inhibition of complement activation largely attenuates biomaterial-induced activation and surface adhesion of cells

Molecule: ASSYDVGYSHDCRF [5-2C6]
- Effect on cofactor assay as phage PIII fusion protein [1]: affected
- Binding to fH1–4 (N-terminal regulatory region) (fH1–4): bound to the N-terminal regulatory region of factor H

Molecule: heparin
- Activation of cells (various cells): induces activation of various cells
- Dependence of inhibition on factor H capturing (complement activation; heparin coating, ref [55]): independent of factor H capturing by heparin
- Biomaterial-induced complement activation (complement activation; highly concentrated heparin coating, ref [14], [53]–[55]): inhibited biomaterial-induced complement activation
- Complement activation at low concentrations in the fluid phase (complement activation; ref [14], [60]): may actually enhance complement activation at low concentrations in the fluid phase
- Plasma protein binding specificity (plasma proteins): broad binding specificity for plasma proteins
- Biomaterial-induced activation and surface adhesion of cells (cells): inhibition of complement activation largely attenuates biomaterial-induced activation and surface adhesion of cells

Molecule: ASSSRCTYDHWCSH (disulfide 6-12 (inferred)) [5C6]
- Factor H-capturing activity (factor H [2]): high factor H-capturing activity while retaining its functional integrity; also recorded: able to capture factor H at high activity without interfering with its regulatory activity
- Lysis of sheep erythrocytes (sheep erythrocytes; 5C6 up to 40 μM, lepirudin plasma 1:10 in VBS–Mg2+/EGTA, 37°C, 1 h, OD405): No lysis
- Interference with factor H cell-surface binding / surface recognition (sheep erythrocytes; soluble 5C6 peptide, hemolytic assay (conclusion)): does not interfere with the cofactor activity or cell-surface binding properties of factor H; also recorded: did not interfere with the surface recognition properties of factor H
- Factor H binding, peptide coated directly onto polystyrene (factor H [3]): Neither factor H binding nor inhibition of complement was seen
- Inhibition of biomaterial-induced complement activation in undiluted plasma ([4]; immobilized on model biomaterial surface, undiluted lepirudin plasma): substantial inhibition of biomaterial-induced complement activation
- Inhibition of complement, peptide coated directly onto polystyrene ([4]; peptide coated directly, no streptavidin-biotin conjugation): Neither factor H binding nor inhibition of complement was seen

Molecule: ASSGMCFTKKTVLC (disulfide 6-14 (inferred)) [4A1]
- Effect on hemolytic assay as phage PIII fusion protein (sheep erythrocytes; peptide expressed as fusion protein with phage PIII domain (Supplemental Fig. 2)): affected

B1: decay accelerating factor (CD55): AP regulator immobilized on surfaces (protein, UniProt P08174 35-353, looked up)
Complement decay-accelerating …: DCGLPPDVPNAQPALEGRTSFPEDTVITYKCEESFVKIPGEKDSVICLKGSQWSDIEEFCNRSCEVPTRLNSASLKQPYITQNYFPVGTVVEYECRPGYRREPSLSPKLTCLQNLKWSTAVEFCKKKSCPNPGEIRNGQIDVPGGILFGATISFSCNTGYKLFGSTSSFCLISGSSVQWSDPLPECREIYCPAPPQIDNGIIQGERDHYGYRQSVTYACNKGFTMIGEHSIYCTVNNDEGEWSGPPPECRGKSLTSKVPPTVQKPTTVNVPTTEVSPTSQKTTTKTTTPNAQATRSTPVSRTTKHFHETTPNKGSGTTS
modifications: immobilized on surfaces
- Biomaterial-induced complement after immobilization of AP regulators (complement activation; immobilized regulator, ref [39]–[41]): attenuated biomaterial-induced complement
